Measurements as given in ChEMBL document CHEMBL3808334, “Synthesis and in vitro evaluation of novel triazine analogues as anticancer agents and their interaction studies with bovine serum albumin” (Eur J Med Chem, 2016).

Columns and labels:
[1] = Growth inhibition of human UO31 cells assessed as cell growth at 10^-6 M incubated for 48 hrs by sulforhodamine B assay; type: functional; conditions: UO-31, 48 h, read-out: Activity
MDA-MB-231 [2] = test: Growth inhibition of human MDA-MB-231 cells assessed as cell growth at 10^-8 M incubated for 48 hrs by sulforhodamine B assay; type: functional; conditions: MDA-MB-231, 48 h, read-out: Activity
[3] = Growth inhibition of human PC3 cells assessed as cell growth at 10^-8 M incubated for 48 hrs by sulforhodamine B assay; type: functional; conditions: PC-3, 48 h, read-out: Activity
CCRF-CEM [4] = test: Growth inhibition of human CCRF-CEM cells assessed as cell growth at 10^-5 M incubated for 48 hrs by sulforhodamine B assay; type: functional; conditions: read-out: Activity
Outline: (§1)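 Leukemia line in the five-dose format: five concentrations from 10-fold or ½-log serial dilutions. Plated at 5,000–40,000 cells per well, preincubated 24 h, then compound added for 48 h at 37 °C, 5% CO₂. Sulforhodamine B absorbance read at 515 nm. Growth is computed against time-zero (Tz) and control (C) readings; GI₅₀ is where [(Ti−Tz)/(C−Tz)]×100 = 50.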

[5] = Growth inhibition of human RXF393 cells assessed as cell growth at 10 uM incubated for 48 hrs by sulforhodamine B assay; type: functional; conditions: RXF 393, 48 h, read-out: Activity
[6] = Growth inhibition of human SNB75 cells assessed as cell growth at 10^-5 M incubated for 48 hrs by sulforhodamine B assay; type: functional; conditions: SNB-75, 48 h, read-out: Activity
SN12C [7] = test: Growth inhibition of human SN12C cells assessed as cell growth at 10^-5 M incubated for 48 hrs by sulforhodamine B assay; type: functional; conditions: read-out: Activity
[8] = Growth inhibition of human SF268 cells assessed as cell growth at 10^-4 M incubated for 48 hrs by sulforhodamine B assay; type: functional; conditions: SF-268, 48 h, read-out: Activity
A549 = test: Growth inhibition of human A549/ATCC cells assessed as cell growth at 10^-5 M incubated for 48 hrs by sulforhodamine B assay; type: functional; conditions: A549, 48 h, read-out: Activity
Outline: (§2)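 Five-dose assay: five concentrations from 10-fold or ½-log serial dilutions. Cells are plated at 5,000–40,000 per well according to doubling time, grown 24 h, then exposed 48 h at 37 °C, 5% CO₂. Fixed with cold 50% TCA (final addition) for 60 min at 4 °C and stained with 0.4% SRB in 1% acetic acid. Bound dye is solubilized in 10 mM Tris base and read at 515 nm. GI₅₀ is where [(Ti−Tz)/(C−Tz)]×100 = 50, with a time-zero plate as Tz.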

MDA-MB-468 = test: Growth inhibition of human MDA-MB-468 cells incubated for 48 hrs by sulforhodamine B assay; type: functional; conditions: MDA-MB-468, 48 h
Outline: (§3)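 Cells were plated at 5,000–40,000 per well according to doubling time and preincubated 24 h at 37 °C in 5% CO2; time-zero plates were then TCA-fixed. Five concentrations (10-fold or ½-log dilutions, DMSO stock) were incubated 48 h. Cells were TCA-fixed, stained with 0.4% SRB and read at 515 nm. GI50 was taken where [(Ti−Tz)/(C−Tz)]×100 = 50.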

[9] = Growth inhibition of human MOLT4 cells assessed as cell growth at 10^-5 M incubated for 48 hrs by sulforhodamine B assay; type: functional; conditions: MOLT-4, 48 h, read-out: Activity
[10] = Growth inhibition of human SF295 cells assessed as cell growth at 10^-4 M incubated for 48 hrs by sulforhodamine B assay; type: functional; conditions: SF-295, 48 h, read-out: Activity
[11] = Growth inhibition of human OVCAR3 cells incubated for 48 hrs by sulforhodamine B assay; type: functional; conditions: OVCAR-3, 48 h; outline: as §3
CCRF-CEM [12] = test: Growth inhibition of human CCRF-CEM cells assessed as cell growth at 10^-8 M incubated for 48 hrs by sulforhodamine B assay; type: functional; conditions: read-out: Activity; outline: as §1
MDA-MB-231 [13] = test: Growth inhibition of human MDA-MB-231 cells incubated for 48 hrs by sulforhodamine B assay; type: functional; conditions: MDA-MB-231, 48 h; outline: as §3
[14] = Growth inhibition of human Hs 578T cells assessed as cell growth at 10 uM incubated for 48 hrs by sulforhodamine B assay; type: functional; conditions: read-out: Activity
[15] = Growth inhibition of human Hs 578T cells incubated for 48 hrs by sulforhodamine B assay; type: functional; outline: as §3
786-0 = test: Growth inhibition of human 786-0 cells assessed as cell growth at 10^-6 M incubated for 48 hrs by sulforhodamine B assay; type: functional; conditions: 786-0, 48 h, read-out: Activity; outline: as §2
ACHN = test: Growth inhibition of human ACHN cells assessed as cell growth at 10^-5 M incubated for 48 hrs by sulforhodamine B assay; type: functional; conditions: read-out: Activity; outline: as §2
[16] = Growth inhibition of human SW620 cells incubated for 48 hrs by sulforhodamine B assay; type: functional; conditions: SW-620, 48 h; outline: as §3
Albumin = Albumin (Bos taurus, UniProt P02769); test: Binding affinity to bovine serum albumin assessed as red shift in emission intensity up to 20 uM by fluorescence spectroscopic analysis relative to control; type: ADME; conditions: cattle, isolated protein
Albumin, sequence (P02769 whole entry): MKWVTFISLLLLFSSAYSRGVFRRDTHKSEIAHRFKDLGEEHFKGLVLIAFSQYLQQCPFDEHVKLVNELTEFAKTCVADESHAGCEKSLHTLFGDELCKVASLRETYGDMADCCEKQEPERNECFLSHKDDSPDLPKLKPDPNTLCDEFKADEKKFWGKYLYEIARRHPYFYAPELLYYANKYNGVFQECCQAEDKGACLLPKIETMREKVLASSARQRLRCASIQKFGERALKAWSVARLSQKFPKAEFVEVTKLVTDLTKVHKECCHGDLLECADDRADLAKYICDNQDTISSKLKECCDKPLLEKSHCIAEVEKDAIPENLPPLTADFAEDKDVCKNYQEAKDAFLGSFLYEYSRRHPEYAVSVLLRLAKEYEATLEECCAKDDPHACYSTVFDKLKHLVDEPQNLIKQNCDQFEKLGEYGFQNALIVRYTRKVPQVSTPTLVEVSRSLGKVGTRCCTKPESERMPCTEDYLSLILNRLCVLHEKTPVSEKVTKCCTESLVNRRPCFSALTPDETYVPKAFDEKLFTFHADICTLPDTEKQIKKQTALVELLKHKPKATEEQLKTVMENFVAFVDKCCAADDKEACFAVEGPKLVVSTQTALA
Outline: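 Fluorescence titration of 10 µM BSA in 0.1 M phosphate buffer pH 7.4 with compound at 0–20 µM, diluted from DMSO stocks. Excitation 280 nm, slit 10 nm, 1 cm quartz cell, 300 K. Changes in the 350 nm Trp emission, new bands near 370–373 nm and isoemissive points are read against BSA alone.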

U-251 [17] = test: Growth inhibition of human U251 cells assessed as cell growth at 10 uM incubated for 48 hrs by sulforhodamine B assay; type: functional; conditions: U-251, 48 h, read-out: Activity
U-251 [18] = test: Growth inhibition of human U251 cells assessed as cell growth at 10^-8 M incubated for 48 hrs by sulforhodamine B assay; type: functional; conditions: U-251, 48 h, read-out: Activity
[19] = Growth inhibition of human Caki1 cells assessed as cell growth at 10 uM incubated for 48 hrs by sulforhodamine B assay; type: functional; conditions: CAKI-1, 48 h, read-out: Activity
Outline: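 Primary screen at one dose (10 µM) across 60 human cancer cell lines. Readout was growth percent relative to untreated control and time-zero.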

SN12C [20] = test: Growth inhibition of human SN12C cells assessed as cell growth at 10^-7 M incubated for 48 hrs by sulforhodamine B assay; type: functional; conditions: read-out: Activity
[21] = read-out: LC50 (the source's name)
[22] = read-out: pLC50 (the source's name) (converted)

Question: Which growth at 1 µM [1] does the source give for c1ccc(-c2nc(Nc3ccc(-c4nc5ccccc5[nH]4)cc3)nc(N3CCOCC3)n2)cc1 here?
Answer: Its growth at 1 µM is 68%.

Question: And the growth at 0.01 µM (MDA-MB-231 [2])?
Answer: Its growth at 0.01 µM is 97%.

Question: What about the growth at 0.01 µM [3] of the same molecule?
Answer: Its growth at 0.01 µM is 99%.

Question: What about the growth at 10 µM (CCRF-CEM [4]) of the same molecule?
Answer: Its growth at 10 µM is -33%.

Question: What about the growth at 10 µM [5] of the same molecule?
Answer: Its growth at 10 µM is -75.1%.

Question: What about the growth at 10 µM [6] of the same molecule?
Answer: Its growth at 10 µM is -88%.

Question: And the growth at 10 µM (SN12C [7])?
Answer: The growth at 10 µM was -60%.

Question: And the growth at 100 µM [8]?
Answer: The growth at 100 µM was -78%.

Question: And the growth at 10 µM (A549)?
Answer: The growth at 10 µM was -63%.

Question: And the GI50 (MDA-MB-468; read-out: GI50)?
Answer: Its GI50 is 2.13 µM.

Question: And the CC50 (MDA-MB-468; [21])?
Answer: The CC50 was 9.03 µM.

Question: And the TGI (MDA-MB-468; read-out: TGI)?
Answer: The TGI was 4.39 µM.

Question: And the GI50 (MDA-MB-468; read-out: pGI50 (converted))?
Answer: Its GI50 is 2.14 µM.

Question: And the CC50 (MDA-MB-468; [22])?
Answer: Its CC50 is 9.12 µM.

Question: What about the TGI (MDA-MB-468; read-out: pTGI (converted)) of the same molecule?
Answer: The TGI was 4.37 µM.

Question: What about the growth at 10 µM [9] of the same molecule?
Answer: Its growth at 10 µM is -53%.

Question: What about the growth at 100 µM [10] of the same molecule?
Answer: The growth at 100 µM was -71%.

Question: And the GI50 ([11]; read-out: GI50)?
Answer: The GI50 was 1.52 µM.

Question: What about the CC50 [11, 21] of the same molecule?
Answer: Its CC50 is 5.83 µM.

Question: What about the TGI ([11]; read-out: TGI) of the same molecule?
Answer: Its TGI is 2.98 µM.

Question: What about the GI50 ([11]; read-out: pGI50 (converted)) of the same molecule?
Answer: The GI50 was 1.51 µM.

Question: What about the CC50 [11, 22] of the same molecule?
Answer: Its CC50 is 5.89 µM.

Question: What about the TGI ([11]; read-out: pTGI (converted)) of the same molecule?
Answer: The TGI was 2.95 µM.

Question: And the growth at 0.01 µM (CCRF-CEM [12])?
Answer: The growth at 0.01 µM was 102%.

Question: What about the GI50 (MDA-MB-231 [13]; read-out: GI50) of the same molecule?
Answer: Its GI50 is 1.29 µM.

Question: And the CC50 (MDA-MB-231 [13]; [21])?
Answer: Its CC50 is 9.4 µM.

Question: And the TGI (MDA-MB-231 [13]; read-out: TGI)?
Answer: The TGI was 3.48 µM.

Question: What about the GI50 (MDA-MB-231 [13]; read-out: pGI50 (converted)) of the same molecule?
Answer: The GI50 was 1.29 µM.

Question: What about the CC50 (MDA-MB-231 [13]; [22]) of the same molecule?
Answer: The CC50 was 9.33 µM.

Question: And the TGI (MDA-MB-231 [13]; read-out: pTGI (converted))?
Answer: The TGI was 3.47 µM.

Question: And the growth at 10 µM [14]?
Answer: Its growth at 10 µM is -39.9%.

Question: What about the GI50 ([15]; read-out: GI50) of the same molecule?
Answer: The GI50 was 1.89 µM.

Question: And the CC50 [15, 21]?
Answer: The CC50 was greater than 100 µM.

Question: And the TGI ([15]; read-out: TGI)?
Answer: Its TGI is 6.04 µM.

Question: What about the GI50 ([15]; read-out: pGI50 (converted)) of the same molecule?
Answer: Its GI50 is 1.91 µM.

Question: What about the CC50 [15, 22] of the same molecule?
Answer: The CC50 was greater than 100 µM.

Question: What about the TGI ([15]; read-out: pTGI (converted)) of the same molecule?
Answer: The TGI was 6.03 µM.

Question: And the growth at 1 µM (786-0)?
Answer: Its growth at 1 µM is 9%.

Question: And the growth at 10 µM (ACHN)?
Answer: The growth at 10 µM was -82%.

Question: What about the GI50 ([16]; read-out: GI50) of the same molecule?
Answer: Its GI50 is 0.627 µM.

Question: What about the CC50 [16, 21] of the same molecule?
Answer: Its CC50 is 5.82 µM.

Question: And the TGI ([16]; read-out: TGI)?
Answer: The TGI was 2.17 µM.

Question: What about the GI50 ([16]; read-out: pGI50 (converted)) of the same molecule?
Answer: Its GI50 is 0.631 µM.

Question: And the CC50 [16, 22]?
Answer: Its CC50 is 5.75 µM.

Question: What about the TGI ([16]; read-out: pTGI (converted)) of the same molecule?
Answer: The TGI was 2.19 µM.

Question: And the Activity (Albumin)?
Answer: The Activity was 20 nm.

Question: And the growth at 10 µM (U-251 [17])?
Answer: Its growth at 10 µM is -67.5%.

Question: What about the growth at 0.01 µM (U-251 [18]) of the same molecule?
Answer: Its growth at 0.01 µM is 105%.

Question: And the growth at 10 µM [19]?
Answer: Its growth at 10 µM is -89.4%.

Question: What about the growth at 0.1 µM (SN12C [20]) of the same molecule?
Answer: Its growth at 0.1 µM is 90%.
